Source: ChEMBL document CHEMBL4325926, “Potent Antimalarial 2-Pyrazolyl Quinolone bc 1 (Qi) Inhibitors with Improved Drug-like Properties” (ACS Med Chem Lett, 2018)
pIC50: −log10 of the molar value. Values after ≈ are worked out from the molar mass of the structure shown. Active and inactive are the calls of the source. The calls are words filed in the database; no cut-off is given here.

Assays:
Plasmodium falciparum [1] = assay: Antimalarial activity against chloroquine-sensitive Plasmodium falciparum 3D7 measured after 48 hrs by SYBR green1 dye based fluorescence assay; assay type: functional, organism-based; details: 3D7, 48 h
[2] = Aqueous solubility of the compound in pH 7.4 phosphate buffered saline; assay type: physicochemical
How it was run: (§1)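 In vitro DMPK measurements performed by an external DMPK group. Aqueous solubility measured in pH 7.4 PBS buffer. Protein binding measured in human plasma.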

HepG2 = assay: Cytotoxicity against human HepG2 cells after 24 hrs by MTT assay; assay type: cell-based; details: HepG2, 24 h
[3] = Therapeutic index, ratio of IC50 for human HepG2 cells to IC50 for chloroquine-sensitive Plasmodium falciparum 3D7
[4] = Inhibition of recombinant Plasmodium falciparum NDH2 expressed in Escherichia coli using NADH as substrate
Plasmodium falciparum [5] = assay: Antimalarial activity against chloroquine-resistant Plasmodium falciparum W2 measured after 48 hrs by SYBR green1 dye based fluorescence assay; assay type: functional, organism-based; details: W2, 48 h
[6] = Protein binding in human plasma; assay type: ADME, cell-free; details: read-out: PPB; how it was run: as §1
Plasmodium falciparum [7] = assay: Antimalarial activity against chloroquine-resistant Plasmodium falciparum TM90C2B harboring Y268S mutant measured after 48 hrs by SYBR green1 dye based fluorescence assay; assay type: functional, organism-based
Plasmodium falciparum [8] = assay: Antimalarial activity against Plasmodium falciparum TX13 expressing yeast dihydroorotate dehydrogenase at >1000 nM; assay type: functional, organism-based
[9] = Inhibition of Plasmodium falciparum cytochrome bc1 complex using cytochrome-c as substrate and decylubiquinol as donor by spectrophotometric method

## Cc1c(-c2cnn(Cc3ccc(OC(F)(F)F)cc3)c2)[nH]c2ccc(Cl)cc2c1=O
Plasmodium falciparum [1]
  pIC50: 6.96

## Cc1c(-c2ccc(Cc3ccc(OC(F)(F)F)cc3)cc2)[nH]c2ccccc2c1=O
[2]
  solubility: 0.03 µM (≈ 0.0123 µg/mL)

## O=c1cc(-c2cnn(Cc3ccc(C(F)(F)F)nc3)c2)[nH]c2ccccc12
Plasmodium falciparum [1]
  pIC50: 6.24

## Cc1c(-c2cnn(CCc3ccc(OC(F)(F)F)cc3)c2)[nH]c2ccccc2c1=O
Plasmodium falciparum [1]
  pIC50: < 6.00

## CCc1c(-c2cnn(Cc3ccc(OC(F)(F)F)cc3)c2)[nH]c2ccccc2c1=O
HepG2
  pIC50: 4.71
[3]
  selectivity ratio: 219
Plasmodium falciparum [1]
  pIC50: 7.06
[2]
  solubility: 0.2 µM (≈ 0.0827 µg/mL)

## O=c1cc(-c2cnn(CCN3CCOCC3)c2)[nH]c2ccccc12
Plasmodium falciparum [1]
  pIC50: 6.16

## Cc1c(-c2ccc(-c3cnn(CCN4CCOCC4)c3)cc2)[nH]c2ccccc2c1=O
Plasmodium falciparum [1]
  pIC50: < 6.00

## Cc1c(-c2cnn(Cc3ccc(OC(F)(F)F)cc3)c2)[nH]c2cc(C(F)(F)F)ccc2c1=O
Plasmodium falciparum [1]
  pIC50: 6.09

## O=C1C(O)=C([C@H]2CC[C@H](c3ccc(Cl)cc3)CC2)C(=O)c2ccccc21 [ATOVAQUONE]
[4]
  pIC50: 5.00
Plasmodium falciparum [5]
  pIC50: 9.52

## O=c1cc(-c2cnn(Cc3ccc(OC(F)(F)F)cc3)c2)[nH]c2ccccc12
Plasmodium falciparum [1]
  pIC50: 7.13

## O=c1c(Cl)c(-c2cnn(Cc3ccc(OC(F)(F)F)cc3)c2)[nH]c2ccccc12
HepG2
  pIC50: 4.55
[3]
  selectivity ratio: 171
Plasmodium falciparum [1]
  pIC50: 6.78
Plasmodium falciparum [5]
  pIC50: 7.85
[2]
  solubility: 0.01 µM (≈ 0.0042 µg/mL)
[6]
  fraction unbound: < 0.001

## COc1ccc2c(=O)cc(-c3cnn(Cc4ccc(OC(F)(F)F)cc4)c3)[nH]c2c1
Plasmodium falciparum [1]
  pIC50: 6.38

## Cc1c(-c2ccc(-c3cnn(CCN4CCOCC4)c3)nc2)[nH]c2ccccc2c1=O
Plasmodium falciparum [1]
  pIC50: < 6.00

## COc1ccc2c(=O)c(Cl)c(-c3ccn(Cc4ccc(OC(F)(F)F)cc4)n3)[nH]c2c1
Plasmodium falciparum [1]
  pIC50: 6.42

## COc1ccc2c(=O)c(Cl)c(-c3cnn(Cc4ccc(OC(F)(F)F)cc4)c3)[nH]c2c1
Plasmodium falciparum [7]
  pIC50: 6.96
Plasmodium falciparum [1]
  pIC50: 7.04
Plasmodium falciparum [5]
  pIC50: 7.96
Plasmodium falciparum [8]
  Activity: inactive

## CC(C)c1c(-c2cnn(Cc3ccc(OC(F)(F)F)cc3)c2)[nH]c2ccccc2c1=O
Plasmodium falciparum [1]
  pIC50: 6.52

## O=c1cc(-c2cnn(Cc3ccc(F)cc3)c2)[nH]c2ccccc12
Plasmodium falciparum [1]
  pIC50: 6.80

## Cc1c(-c2ccn(Cc3ccc(OC(F)(F)F)cc3)n2)[nH]c2ccccc2c1=O
Plasmodium falciparum [7]
  pIC50: 6.52
HepG2
  pIC50: 4.67
[3]
  selectivity ratio: 79
Plasmodium falciparum [1]
  pIC50: 6.57
[4]
  pIC50: 7.17
Plasmodium falciparum [5]
  pIC50: 7.31
[2]
  solubility: 0.4 µM (≈ 0.16 µg/mL)

## CC/C(=C(\c1ccccc1)c1ccc(OCCN(C)C)cc1)c1ccccc1 [TAMOXIFEN]
HepG2
  pIC50: 4.92

## COc1ccc2c(=O)c(C)c(-c3cnn(Cc4ccc(OC(F)(F)F)cc4)c3)[nH]c2c1
Plasmodium falciparum [7]
  pIC50: 6.30
HepG2
  pIC50: 4.96
[3]
  selectivity ratio: 333
Plasmodium falciparum [1]
  pIC50: 7.48
[9]
  pIC50: 9.12
[4]
  pIC50: 6.00
Plasmodium falciparum [5]
  pIC50: 7.82
[2]
  solubility: 0.3 µM (≈ 0.129 µg/mL)

## COc1ccc2c(=O)cc(-c3ccn(Cc4ccc(OC(F)(F)F)cc4)n3)[nH]c2c1
Plasmodium falciparum [1]
  pIC50: 6.27

## C=C(C)[C@H]1Cc2c(ccc3c2O[C@@H]2COc4cc(OC)c(OC)cc4[C@@H]2C3=O)O1 [ROTENONE]
HepG2
  pIC50: 5.82

## Cc1c(-c2cnn(Cc3ccc(OC(F)(F)F)cc3)c2)[nH]c2ccc(F)cc2c1=O
Plasmodium falciparum [1]
  pIC50: 7.27

## Cc1c(-c2cnn(Cc3ccc(OC(F)(F)F)cc3)c2)[nH]c2cc(F)ccc2c1=O
Plasmodium falciparum [1]
  pIC50: 7.10

## Cc1c(-c2cnn(Cc3ccc(OC(F)(F)F)cc3)c2)[nH]c2cc(Cl)ccc2c1=O
Plasmodium falciparum [1]
  pIC50: 7.30

## CCOC(=O)c1c(-c2cnn(Cc3ccc(OC(F)(F)F)cc3)c2)[nH]c2ccccc2c1=O
Plasmodium falciparum [1]
  pIC50: 7.05

## Cc1c(-c2cnn(Cc3ccc(OC(F)(F)F)cc3)c2)[nH]c2ccccc2c1=O
HepG2
  pIC50: 4.89
[3]
  selectivity ratio: 130
Plasmodium falciparum [1]
  pIC50: 7.00
[4]
  pIC50: 6.08
Plasmodium falciparum [5]
  pIC50: 7.48
[2]
  solubility: 0.1 µM (≈ 0.0399 µg/mL)
